Reference: ChEMBL document CHEMBL3621166, “Synthesis, Structure-Activity Relationship, and Mechanistic Investigation of Lithocholic Acid Amphiphiles for Colon Cancer Therapy” (Medchemcomm, 2015)
The source made the active and inactive calls. The calls are words filed in the database; no cut-off is given here.

Key:
[1] = Retention time of the compound by HPLC method; assay type: physicochemical
[2] = tested on: HCT-116; assay: Cytotoxicity against human HCT116 cells assessed as cell viability after 48 hrs by MTT assay; assay type: functional, cell-based; details: HCT-116, 48 h
[3] = Cytotoxicity against human DLD1 cells assessed as cell viability after 48 hrs by MTT assay; assay type: functional, cell-based; details: DLD-1, 48 h
[4] = Cytotoxicity against human HCT8 cells assessed as cell viability after 48 hrs by MTT assay; assay type: functional, cell-based; details: HCT-8, 48 h
[5] = Selectivity ratio of human DLD1 cells over CHO cells; assay type: cell-based; details: Chinese hamster (CHO), DLD1 cells versus CHO cells
[6] = Selectivity ratio of human HCT8 cells over CHO cells; assay type: ADME, cell-based; details: Chinese hamster (CHO), HCT8 cells versus CHO cells
[7] = tested on: A549; assay: Selectivity ratio of human HCT116 cells over human A549 cells; assay type: functional
[8] = tested on: A549; assay: Selectivity ratio of human DLD1 cells over human A549 cells; assay type: functional
[9] = tested on: A549; assay: Selectivity for human HCT8 cells over human A549 cells; assay type: functional
[10] = tested on: DLD-1; assay: Inhibition of colony formation in human DLD1 cells at 15 to 50 uM after 2 weeks using crystal violet staining; assay type: functional, cell-based
Outline: (§1)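 Cells plated at 200 per well and treated after 24 h adherence at 15, 25 or 50 μM. Colonies stained with crystal violet after 2 weeks and counted. Plating efficiency taken from untreated wells, survival fraction from treated colony counts. Two experiments in duplicate, mean ± SD.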

[11] = tested on: HCT-8; assay: Inhibition of colony formation in human HCT8 cells at 15 to 50 uM after 2 weeks using crystal violet staining; assay type: functional, cell-based; outline: as §1
[12] = tested on: HCT-116; assay: Inhibition of colony formation in human HCT116 cells at 15 uM after 2 weeks using crystal violet staining; assay type: functional; details: HCT-116, 336 h
[13] = tested on: HCT-116; assay: Inhibition of colony formation in human HCT116 cells at 50 uM after 2 weeks using crystal violet staining; assay type: functional, cell-based; outline: as §1
[14] = tested on: HCT-116; assay: Cell cycle arrest in human HCT116 cells assessed as accumulation at sub-G1 phase at 50 uM after 48 hrs using propidium iodide staining by FACS analysis; assay type: functional
[15] = Cell cycle arrest in human DLD1 cells assessed as accumulation at sub-G1 phase at 50 uM after 48 hrs using propidium iodide staining by FACS analysis; assay type: functional, cell-based; details: DLD-1
Outline: (§2)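 Cells seeded at ~2 × 10^5 per well, treated after 24 h at 15, 25 and 50 μM for 48 h. Harvested by trypsin, washed in cold PBS and fixed in 70% ice-cold ethanol. RNase-treated 1 h at 37 °C, stained with propidium iodide (50 μg mL−1) 20 min at room temperature, and analysed by FACS. Triplicate, mean ± SD.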

[16] = Cell cycle arrest in human HCT8 cells assessed as accumulation at sub-G1 phase at 50 uM after 48 hrs using propidium iodide staining by FACS analysis; assay type: functional, cell-based; details: HCT-8; outline: as §2
[17] = tested on: HCT-116; assay: Induction of apoptosis in human HCT116 cells assessed as late apoptotic cells at 15 uM after 48 hrs using annexin-V FITC and propidium iodide staining by flow cytometry (reference value: 1.59%); assay type: functional
[18] = tested on: HCT-116; assay: Induction of apoptosis in human HCT116 cells assessed as late apoptotic cells at 25 uM after 48 hrs using annexin-V FITC and propidium iodide staining by flow cytometry (reference value: 1.59%); assay type: functional
[19] = tested on: HCT-116; assay: Induction of apoptosis in human HCT116 cells assessed as late apoptotic cells at 50 uM after 48 hrs using annexin-V FITC and propidium iodide staining by flow cytometry (reference value: 1.59%); assay type: functional
[20] = tested on: HCT-116; assay: Induction of apoptosis in human HCT116 cells assessed as early apoptotic cells at 15 uM after 48 hrs using annexin-V FITC and propidium iodide staining by flow cytometry (reference value: 4.80%); assay type: functional
[21] = tested on: HCT-116; assay: Induction of apoptosis in human HCT116 cells assessed as early apoptotic cells at 25 uM after 48 hrs using annexin-V FITC and propidium iodide staining by flow cytometry (reference value: 4.80%); assay type: functional
[22] = tested on: HCT-116; assay: Induction of apoptosis in human HCT116 cells assessed as early apoptotic cells at 50 uM after 48 hrs using annexin-V FITC and propidium iodide staining by flow cytometry (reference value: 4.80%); assay type: functional
[23] = tested on: HCT-116; assay: Antitumor activity against human HCT116 cells xenografted in nude mouse assessed as reduction in tumor volume at 20 mg/kg after 6 days; assay type: functional; parameters: scale not given: the % may be the effect or the level left
[24] = tested on: HCT-116; assay: Induction of apoptosis in human HCT116 cells assessed as increased level of procaspase-8 at 10 uM by Western blot analysis; assay type: functional, cell-based
[25] = tested on: HCT-116; assay: Induction of apoptosis in human HCT116 cells assessed as decreased level of procaspase-8 at 50 uM by Western blot analysis; assay type: functional, cell-based
[26] = tested on: HCT-116; assay: Induction of apoptosis in human HCT116 cells assessed as increased level of cleaved caspase-7 at 10 to 50 uM by Western blot analysis; assay type: functional, cell-based
[27] = tested on: HCT-116; assay: Induction of apoptosis in human HCT116 cells assessed as increased level of cleaved caspase-3 at 10 to 50 uM by Western blot analysis; assay type: functional, cell-based
[28] = tested on: HCT-116; assay: Induction of apoptosis in human HCT116 cells xenografted in nude mouse assessed as increased level of cleaved caspase-3 at 20 mg/kg after 6 days by Western blot analysis relative to control; assay type: functional, organism-based
Outline: (§3)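 Female nude mice, 6 weeks old, received 1.5 × 10^6 HCT-116 cells in the right flank. At ~750 mm3 mice were split into groups of 5 and dosed from day 19 at 20 mg kg−1 near the tumour, vehicle as control. Tumours were harvested at sacrifice on day 25 and homogenised in RIPA buffer. Equal protein loaded, transferred to PVDF, blocked in 5% milk/TBST, primary antibodies overnight at 4 °C, HRP secondary, ECL detection.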

[29] = tested on: HCT-116; assay: Induction of apoptosis in human HCT116 cells xenografted in nude mouse assessed as increased level of cleaved caspase-7 at 20 mg/kg after 6 days by Western blot analysis relative to control; assay type: functional, organism-based; outline: as §3
[30] = tested on: HCT-116; assay: Induction of apoptosis in human HCT116 cells xenografted in nude mouse assessed as increased level of cleaved caspase-8 at 20 mg/kg after 6 days by Western blot analysis relative to control; assay type: functional, organism-based; outline: as §3
[31] = tested on: HCT-116; assay: Ratio of lithocholic acid IC50 to compound IC50 for human HCT116 cells assessed as cell viability after 48 hrs by MTT assay; assay type: functional
[32] = tested on: HCT-8; assay: Ratio of lithocholic acid IC50 to compound IC50 for human HCT8 cells assessed as cell viability after 48 hrs by MTT assay; assay type: functional
[33] = Toxicity in RBC (unknown origin) assessed as hemolytic activity; assay type: cell-based, Erythrocyte; details: red blood cells
[34] = tested on: HCT-116; assay: Induction of apoptosis in human HCT116 cells assessed as apoptotic cells at 25 uM after 48 hrs using annexin-V FITC and propidium iodide staining by flow cytometry relative to lithocholic acid; assay type: functional
[35] = tested on: HCT-116; assay: Induction of apoptosis in human HCT116 cells assessed as apoptotic cells at 50 uM after 48 hrs using annexin-V FITC and propidium iodide staining by flow cytometry relative to lithocholic acid; assay type: functional
[36] = tested on: HCT-116; assay: Antitumor activity against human HCT116 cells xenografted in nude mouse assessed as reduction in tumor volume at 20 mg/kg measured up to 25 days; assay type: functional; parameters: scale not given: the % may be the effect or the level left
[37] = Selectivity ratio of human HCT116 cells over human THP1 cells; assay type: ADME, cell-based, HCT-116; details: HCT116 cells versus THP1 cells
[38] = Selectivity ratio of human DLD1 cells over human THP1 cells; assay type: ADME, cell-based, THP-1; details: DLD1 cells versus THP1 cells
[39] = Selectivity ratio of human HCT8 cells over human THP1 cells; assay type: ADME, cell-based, THP-1; details: HCT8 cells versus THP1 cells
[40] = Selectivity ratio of human HCT116 cells over CHO cells; assay type: cell-based; details: Chinese hamster (CHO), HCT116 cells versus CHO cells
[41] = tested on: HCT-116; assay: Inhibition of colony formation in human HCT116 cells at 15 to 50 uM after 2 weeks using crystal violet staining; assay type: functional, cell-based; outline: as §1
[42] = tested on: HCT-116; assay: Cell cycle arrest in human HCT116 cells at 15 to 50 uM after 48 hrs using propidium iodide staining by FACS analysis; assay type: functional, cell-based; outline: as §2
[43] = Cell cycle arrest in human DLD1 cells at 15 to 50 uM after 48 hrs using propidium iodide staining by FACS analysis; assay type: functional, cell-based; details: DLD-1; outline: as §2
[44] = Cell cycle arrest in human HCT8 cells at 15 to 50 uM after 48 hrs using propidium iodide staining by FACS analysis; assay type: functional, cell-based; details: HCT-8; outline: as §2

COC(=O)CC[C@@H](C)[C@H]1CC[C@H]2[C@@H]3CC[C@@H]4C[C@H](OC(=O)C[n+]5ccccc5)CC[C@]4(C)[C@H]3CC[C@]12C.[Cl-]
Retention_time [1]: 7.84 min | IC50 [2]: 26.5 µM | IC50 [3]: 35.4 µM | IC50 [4]: 35.4 µM

COC(=O)CC[C@@H](C)[C@H]1CC[C@H]2[C@@H]3CC[C@@H]4C[C@H](OC(=O)CN5CCOCC5)CC[C@]4(C)[C@H]3CC[C@]12C.Cl
Retention_time [1]: 24.17 min | IC50 [2]: 89 µM | IC50 [3]: 176 µM | IC50 [4]: 121 µM

COC(=O)CC[C@@H](C)[C@H]1CC[C@H]2[C@@H]3CC[C@@H]4C[C@H](OC(=O)CN5CCSCC5)CC[C@]4(C)[C@H]3CC[C@]12C.Cl
Retention_time [1]: 28.63 min | IC50 [2]: 87.3 µM | IC50 [3]: 163 µM | IC50 [4]: 130 µM

COC(=O)CC[C@@H](C)[C@H]1CC[C@H]2[C@@H]3CC[C@@H]4C[C@H](OC(=O)C[N+]5(C)CCCCC5)CC[C@]4(C)[C@H]3CC[C@]12C.[Cl-]
selectivity ratio [5]: 5 | selectivity ratio [6]: 5 | selectivity ratio [7]: 2 | selectivity ratio [8]: 2 | selectivity ratio [9]: 2 | inhibition [10]: Active | inhibition [11]: Active | inhibition at 15 µM [12]: 50% | inhibition [13]: Active | Activity [14]: 80% | Activity [15]: 80% | Activity [16]: 40% | Activity [17]: 12.47% | Activity [18]: 15.78% | Activity [19]: 26.63% | Activity [20]: 9.04% | Activity [21]: 23.57% | Activity [22]: 41.19% | Activity [23]: 75% | Activity [24]: inactive | Activity [25]: Active | Activity [26]: Active | Activity [27]: Active | Activity [28]: Active | Activity [29]: Active | Activity [30]: Active | Ratio IC50 [31]: 6 | Ratio IC50 [32]: 6 | Retention_time [1]: 8.12 min | HC50 [33]: > 1 mM | Ratio [34]: 1.3 | Ratio [35]: 2 | Activity [36]: 75% | IC50 [2]: 11.7 µM | IC50 [3]: 13.7 µM | IC50 [4]: 14.7 µM | selectivity ratio [37]: 5 | selectivity ratio [38]: 5 | selectivity ratio [39]: 5 | selectivity ratio [40]: 3

C[C@H](CCC(=O)O)[C@H]1CC[C@H]2[C@@H]3CC[C@@H]4C[C@H](O)CC[C@]4(C)[C@H]3CC[C@]12C [LITHOCHOLIC ACID]
inhibition [41]: inactive | inhibition [10]: inactive | inhibition [11]: inactive | Activity [42]: inactive | Activity [43]: inactive | Activity [44]: inactive | Activity [17]: 8.88% | Activity [18]: 11.54% | Activity [19]: 13.15% | Activity [20]: 10.21% | Activity [21]: 18.79% | Activity [22]: 21.89% | IC50 [2]: 81.1 µM | IC50 [3]: 173 µM | IC50 [4]: 97.4 µM
